Bioassay records: PubChem, several laboratories
Hits are enriched below; roughly 3% of the tested compounds scored in any of these assays.
ROMK mod: ROMK potassium channel modulators, primary screen, cell-based, thallium flux, MLSMR library. ATP-sensitive inward rectifier potassium channel 1 (Homo sapiens), P48048. Tet-inducible ROMK, thallium flux fluorescence; actives lie on both sides. B-score at 10 µM. 130,000 compounds, 2% hits. AID 1918, 2009;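 active means signal ratio slope over the read window, or its plate-corrected B-score, at least 3 SD from the plate mean, either direction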;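 further: B-score of the F/F0 ratio slope over 7 to 12 s after thallium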
PKD1 inh: inhibitors of human PKD1 kinase, biochemical, fluorescence polarization | Serine/threonine-protein kinase D1 (Homo sapiens), Q15139 | PKD1 kinase fluorescence polarization assay | inhibition, % (test concentration not listed) | 200,000 compounds, 0.056% hits | AID 797, 2007; in the data active means inhibition above about 50%
Target sequence (Q15139 whole entry, looked up): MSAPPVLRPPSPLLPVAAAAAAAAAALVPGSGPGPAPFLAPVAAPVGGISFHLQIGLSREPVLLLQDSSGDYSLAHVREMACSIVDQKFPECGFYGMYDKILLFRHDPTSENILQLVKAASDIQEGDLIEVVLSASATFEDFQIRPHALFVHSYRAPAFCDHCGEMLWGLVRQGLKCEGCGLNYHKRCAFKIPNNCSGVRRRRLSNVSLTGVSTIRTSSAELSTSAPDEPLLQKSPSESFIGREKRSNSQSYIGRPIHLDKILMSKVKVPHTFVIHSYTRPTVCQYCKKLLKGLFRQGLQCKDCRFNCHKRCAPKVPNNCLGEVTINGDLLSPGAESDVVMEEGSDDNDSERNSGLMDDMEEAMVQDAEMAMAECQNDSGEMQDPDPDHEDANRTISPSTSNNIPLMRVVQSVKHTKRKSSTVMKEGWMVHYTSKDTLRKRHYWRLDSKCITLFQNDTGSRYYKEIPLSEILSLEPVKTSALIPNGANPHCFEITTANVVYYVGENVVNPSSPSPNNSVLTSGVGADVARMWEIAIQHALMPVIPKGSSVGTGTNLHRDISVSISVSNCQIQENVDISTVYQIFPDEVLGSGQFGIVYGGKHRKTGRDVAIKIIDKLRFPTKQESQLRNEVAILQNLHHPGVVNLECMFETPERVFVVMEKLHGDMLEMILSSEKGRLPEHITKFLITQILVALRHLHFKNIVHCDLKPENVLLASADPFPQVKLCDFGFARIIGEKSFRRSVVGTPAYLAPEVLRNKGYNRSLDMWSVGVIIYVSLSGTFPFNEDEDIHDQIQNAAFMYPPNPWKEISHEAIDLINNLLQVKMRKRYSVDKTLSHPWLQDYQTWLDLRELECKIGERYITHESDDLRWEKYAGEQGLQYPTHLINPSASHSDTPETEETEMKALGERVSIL
Rad51 HR inh: human RAD51 strand exchange inhibitors, primary screen, biochemical, fluorescence. DNA repair protein RAD51 homolog 1 (Homo sapiens), Q06609. hRad51 DNA strand exchange, fluorescence dequenching. inhibition, % at 10 µM. 200,000 compounds, 0.085% hits;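 active means inhibition above 40% at the single screening dose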;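 further: 0% = DMSO control wells and 100% = blanks with heterologous ssDNA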
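Material: human Rad51–ssDNA filaments; Probe or stimulus: labelled 47-mer dsDNA for strand exchange; Doses: single 10 µM dose; Incubation: 37 °C 15-min filament assembly, 30-min compound preincubation, 15-min exchange; Technique: FRET fluorescence dequenching, excitation 485 nm, emission 520 nm; Measure: Fluorescence-based percent inhibition, control- and blank-normalised; Benchmarks: plate control and blank wells.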
Cl transport mod: KCC2 cotransporter modulators, thallium flux, primary screen, cell-based, HEK293 KCC2, FluoZin-2 fluorescence, MLSMR. KCC2 cells, thallium flux FluoZin-2 fluorescence. B-score of Tl+ flux slope (higher = more flux/activation; lower = inhibition) at 10 µM. 190,000 compounds, 2.2% hits;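 active means thallium flux slope and its plate-corrected score both differing from the plate sample mean at a set confidence after two filtering rounds, in either direction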;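 further: slope of fluorescence scaled to starting intensity during 10 to 20 s after thallium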
KCC2 sec1: KCC2 modulators in sodium-free buffer, confirmation, cell-based, HEK293 KCC2, thallium flux, secondary assay. shares compounds with Cl transport mod. normalised thallium flux (F/F0 slope) at 10 µM. FluoZin2 fluorescence; hits give high values. 3,700 compounds, 15% hits;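 active means thallium flux slope above the same plate's solvent-only control mean plus 3 SD; inconclusive means the two replicate wells disagree; inactive means no significant difference from solvent-only control wells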
KCC2 bumet counter: thallium flux persisting under bumetanide in KCC2 cells, confirmation, counter-screen for KCC2 modulator project, cell-based, HEK293 KCC2, FluoZin2, secondary assay 3 | shares compounds with Cl transport mod | HEK293-KCC2 + bumetanide/ouabain; hits give high values | normalized thallium flux at 10 µM | 3,700 compounds, 49% hits | AID 1714, 2009;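 active means thallium entry rate above the same plate's blocked-transporter control wells by more than 3 SD; inconclusive means the two repeat wells disagree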;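 further: raw slope of fluorescence over initial fluorescence between 10 and 20 s after thallium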
KCC2 secondary2: KCC2 modulators without ouabain present, confirmation, cell-based, HEK293 KCC2, thallium flux, FluoZin2, secondary assay 2 | shares compounds with Cl transport mod | thallium flux FluoZin2 fluorescence; actives lie on both sides; F/F0 rise rate, 10–20 s post-thallium | normalized thallium flux at 10 µM | 3,700 compounds, 23% hits | AID 1715, 2009;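 active means thallium flux slope more than 3 SD above or below the plate's solvent-only control mean, mostly below; inconclusive means the two repeat wells disagreed; inactive means no significant shift from solvent-only controls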;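 further: raw slope with 0.1% DMSO as baseline and bumetanide as block control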
HEK counter1: thallium flux modulation in parental HEK cells, confirmation, counter-screen for KCC2 modulator project, cell-based, counterscreen 1. 3,700 compounds, 46% hits. shares compounds with Cl transport mod. thallium flux rate (normalised fluorescence) at 10 µM. HEK293 parental cells, thallium flux FluoZin2, ouabain; baseline-ratio fluorescence slope, 10–20 s after thallium;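 active means thallium flux rate significantly above the same plate's solvent-only control wells, beyond their mean plus 3 SD; inconclusive means the two replicate wells gave conflicting results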
KCC2 retest ouab: KCC2 inhibitors and activators, ouabain retest, confirmation, HEK-KCC2 cells | AID 1717, 2009 | shares compounds with Cl transport mod | HEK293-KCC2, thallium flux FluoZin2 fluorescence; bidirectional: low = inhibitor, high = activator | 3,700 compounds, 48% hits | raw Tl+ flux slope (below DMSO = inhibition, above = activation) at 10 µM;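 active means thallium flux slope beyond 3 SD from same-plate DMSO control mean in most replicates, usually higher, sometimes lower; inconclusive means repeat tests gave conflicting results; inactive means no significant difference from controls in most replicates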;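 further: slope of initial-normalized fluorescence between seconds 10 and 20 after thallium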
HEK293 Tl flux2: native HEK Tl+ uptake effects, second counter-screen – HEK cells, counterscreen 2, counter-screen for KCC2 modulator project, confirmation; shares compounds with Cl transport mod; 3,700 compounds, 33% hits; thallium flux slope at 10 µM; HEK293 parental, thallium flux FluoZin-2 fluorescence slope;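 active means thallium flux slope above the same plate's solvent-control mean plus 3 SD in both duplicate wells; inconclusive means duplicate wells that disagreed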;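 further: run without ouabain in cells lacking the KCC2 cotransporter; slope of fluorescence scaled to its starting value between 10 and 20 s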
* marks the source's active call; other numbers are inactive results; u = inconclusive; x = no result shown.

SMILES | ROMK mod | PKD1 inh | Rad51 HR inh | Cl transport mod | KCC2 sec1 | KCC2 bumet counter | KCC2 secondary2 | HEK counter1 | KCC2 retest ouab | HEK293 Tl flux2
CCOC(=O)CSc1nc(-c2ccccc2)ns1 | 0.316 | -8.4 | 5.3 | 0.408 | x | x | x | x | x | x
COc1ccc(-c2csc(NC(=O)Cc3cccc4ccccc34)c2C(=O)O)cc1 | 0.58 | 4.1 | 2.1 | -4.14* | 0.00776 | 0.00507 | 0.028 | 0.00843 | 0.0168 | 0.0106
COC(=O)CN1C(=O)C2(C(C#N)=C(N)Oc3c2c(C)nn3-c2ccccc2)c2ccccc21 (stereo not drawn) | 0.187 | 6.7 | 0.1 | 3.9* | 0.0072 | 0.00572* | 0.029 | 0.00831 | 0.0181 | 0.0117
CCCCCCC(=O)NNC(=O)c1c(O)c2ccccc2n(CC)c1=O | -0.0403 | 5.7 | -6.2 | 5.59* | 0.00641 | 0.0168* | 0.0337 | 0.0166* | 0.0248* | 0.0158*
CC(/C=N/n1c(-c2ccco2)n[nH]c1=S)=C\c1ccco1 | x | 6.7 | 1.3 | 4.74* | 0.00815 | 0.0273* | 0.0383 | 0.0183* | 0.0281* | 0.0204*
NC(=O)Nc1ccc(C(=O)OCC(=O)Nc2ccc(Cl)cn2)cc1 | x | x | 1.5 | -1.09 | x | x | x | x | x | x
CC(Cc1cccs1)NC(=O)Nc1ccc(Cl)c(Cl)c1 (stereo not drawn) | -2.13 | 0.7 | x | 0.638 | x | x | x | x | x | x
O=C(Cn1nnc2ccccc21)c1ccc(Cl)cc1 | x | x | -4.7 | 1.04 | x | x | x | x | x | x
O=c1oc2ccccc2c(Nc2ccc3ccccc3c2)c1[N+](=O)[O-] | x | -11.2 | 1.5 | -3.78* | 0.00911 | 0.0072 | 0.0312 | 0.00422 | 0.0152* | 0.0114
Brc1ccc2ncc(Br)cc2c1 | x | -8.9 | x | -1.2 | x | x | x | x | x | x
Cc1ccc(/C=C/C(=O)C2C(=O)c3ccccc3C2=O)cc1 | x | -4.4 | -4.1 | x | 0.00593 | 0.0673* | 0.0628* | 0.0917* | 0.0719* | 0.0544*
COc1cc(/C=N/N(C)c2ccccc2)ccc1O | -0.511 | 1.0 | -15.6 | -4.13* | 0.006 | 0.00467 | 0.0247* | 0.00694 | u | 0.0104
O=C1CS/C(=C/C(=O)c2cccc(Cl)c2)N1 | 0.0811 | 1.6 | -3.3 | 6.79* | u | 0.0236* | 0.0299 | 0.0111* | 0.0513* | 0.0112*
C/C(Cl)=C\Cn1c(O)c(N=NC(N)=S)c2cc(Br)ccc21 | 0.98 | 8.2 | 26.8 | 35.6* | 0.00591 | 0.0289* | 0.0543* | 0.0425* | 0.0622* | 0.0295*
Cc1ccc(C(=O)Nc2ncc(Cc3ccc(F)cc3)s2)o1 | x | 5.7 | x | -4.83* | 0.00749 | 0.007 | 0.0307 | u | 0.0179 | u
Cc1cccnc1CN1CCN(C(=O)c2cc(COc3ccc4ncccc4c3)on2)CC1 | -2.08 | 4.4 | 8.7 | x | 0.00852 | 0.0066 | u | 0.00745 | 0.0168* | 0.0101
OCCC1CN(Cc2ccon2)CCN1CCc1ccccc1 (stereo not drawn) | 1.36 | -1.3 | 23.2 | x | x | x | x | x | x | x
S=c1[nH]nc(-c2cccc(Cl)c2)n1/N=C/c1ccc(-c2ccccc2Br)o1 | x | x | -0.9 | 0.675 | x | x | x | x | x | x
COc1ccc(C(=O)NNC(=O)C(=O)NCc2ccccc2)cc1 | x | -2.3 | -5.4 | x | 0.0164 | 0.0187* | 0.0295 | 0.0171* | 0.022* | 0.0183*
COc1cccc(C(=O)CSc2nnc(CNS(=O)(=O)c3ccc(C)cc3)n2C)c1 | -0.361 | -1.4 | 26.5 | -4.16* | 0.00995 | 0.00715 | 0.0324 | 0.00841 | 0.0235 | 0.0114*
CCn1c(SCC#N)nc2c(c1=O)C1(CCCC1)Cc1ccccc1-2 | -0.00317 | 5.8 | 1.3 | 16.8* | 0.0148* | 0.0576* | 0.0368 | u | 0.0395* | u
Cc1[nH]n(C2=NCCS2)c(=O)c1N=Nc1cccc(C(F)(F)F)c1 | 1.03 | 8.1 | 25.0 | 21.1* | 0.00631 | 0.0746* | 0.049* | 0.0337* | 0.055* | 0.035*
COc1ccc(Cc2nnc(SCC(=O)N3CCCCC3)o2)cc1 | x | -5.4 | -7.1 | x | x | x | x | x | x | x
O=C(Nc1nnc(C2=COCCO2)o1)c1ccc(Cc2ccccc2)cc1 | x | 0.2 | 0.6 | 7.3* | 0.00666 | 0.0195* | 0.0311 | 0.0157* | u | 0.0188*
COc1cc(OC)c(OC)cc1/C=N/N(C)c1ccccc1 | x | -3.3 | -8.5 | -0.668 | x | x | x | x | x | x
SMILES | ROMK mod | PKD1 inh | Rad51 HR inh | Cl transport mod | KCC2 sec1 | KCC2 bumet counter | KCC2 secondary2 | HEK counter1 | KCC2 retest ouab | HEK293 Tl flux2
S=c1[nH]nc(-c2ccc3ccccc3n2)n1-c1ccccc1Cl | x | 3.4 | -4.4 | 5.98* | 0.011 | 0.0265* | 0.0328 | 0.0125* | 0.0252 | 0.0105
O=C(N/N=C1\CC2CC=CC12)c1ccccc1Cl (stereo not drawn) | -0.116 | -5.6 | 0.7 | 0.35 | x | x | x | x | x | x
O=c1oc2ccccc2c(NCc2cccc(F)c2)c1[N+](=O)[O-] | x | -14.2 | -4.2 | x | 0.00742 | 0.00568 | 0.0299 | 0.0066 | 0.0219* | 0.0104
CN(C)c1ccc(/C=N/NC(=O)C(O)(c2ccccc2)c2ccccc2)o1 | x | -4.0 | -5.5 | x | x | x | x | x | x | x
COC(=O)CCCCC(=O)C1C(=O)CC(C)(C)C(C(=O)OC)C1=O (stereo not drawn) | x | -8.3 | -1.3 | 0.57 | x | x | x | x | x | x
CC(=O)Nc1cccc(C(=O)N/N=C/c2ccc(C)o2)c1 | -0.78 | -7.3 | 0.5 | -0.443 | x | x | x | x | x | x
C=C(C)C(=O)Nc1cccc(C2=NOC3(C2)C[C@H](C(N)=O)N(C(=O)COc2ccc(Cl)cc2)C3)c1 (stereo partly drawn) | x | x | -9.6 | -0.279 | x | x | x | x | x | x
CCNC(=S)NNC(=O)CCn1cc(C)cn1 | 0.791 | -14.4 | x | 0.688 | x | x | x | x | x | x
